How the values were obtained:
[1] = biological target: Hydroxycarboxylic acid receptor 2 (Homo sapiens) (UniProt Q8TDS4); assay: Serum shift in 3H-niacin binding to GPR109A receptor with 4% human serum
[2] = system: Adipocyte; assay: Inhibition of lipolysis in human adipocytes assessed as free glycerol level; assay type: functional, cell-based
In short: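 Lipolysis in human adipocytes; free glycerol release measured and used to calculate IC50.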

[3] = Cmax in mouse at 1 mg/kg, iv and 2 mg/kg, po; assay type: ADME, organism-based; conditions: in vivo
In short: (§1)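 Formulated at 0.2 mg/mL in ethanol/PEG/water (10:40:50). Dosed 1 mg/kg IV and 2 mg/kg PO, n = 3 per route. Blood was protein-precipitated with acetonitrile and drug concentration measured by LC/MS/MS.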

[4] = Clearance in mouse at 1 mg/kg, iv and 2 mg/kg, po; assay type: ADME, organism-based; conditions: in vivo
In short: as §1

[5] = Volume of distribution at steady state in mouse at 1 mg/kg, iv and 2 mg/kg, po; assay type: ADME, organism-based; conditions: in vivo, read-out: Vdss
In short: as §1

[6] = Bioavailability in mouse at 1 mg/kg, iv and 2 mg/kg, po; assay type: ADME, organism-based; conditions: in vivo
In short: as §1

[7] = Half life in mouse at 1 mg/kg, iv and 2 mg/kg, po; assay type: ADME, organism-based; conditions: in vivo
In short: as §1

[8] = biological target: Cytochrome P450 2C9 (Homo sapiens, UniProt P11712); assay: Inhibition of CYP2C9 in human liver microsomes; assay type: ADME, Microsome
Cytochrome P450 2C9, sequence (P11712 whole entry): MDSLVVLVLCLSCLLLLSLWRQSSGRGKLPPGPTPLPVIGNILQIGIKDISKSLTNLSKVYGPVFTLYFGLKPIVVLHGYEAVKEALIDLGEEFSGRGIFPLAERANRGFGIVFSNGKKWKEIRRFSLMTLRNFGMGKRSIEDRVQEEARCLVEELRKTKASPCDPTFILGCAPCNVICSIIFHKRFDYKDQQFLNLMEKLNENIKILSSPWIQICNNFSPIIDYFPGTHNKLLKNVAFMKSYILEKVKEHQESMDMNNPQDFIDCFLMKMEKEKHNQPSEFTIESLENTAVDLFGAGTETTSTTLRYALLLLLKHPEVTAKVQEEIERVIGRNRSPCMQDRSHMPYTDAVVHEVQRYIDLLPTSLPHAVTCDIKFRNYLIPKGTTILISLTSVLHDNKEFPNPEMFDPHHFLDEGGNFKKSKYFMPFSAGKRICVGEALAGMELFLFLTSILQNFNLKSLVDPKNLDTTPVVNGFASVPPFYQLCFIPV

[9] = biological target: T1, Cytochrome P450 2C8 (Homo sapiens, UniProt P10632); assay: Inhibition of CYP2C8 in human liver microsomes; assay type: ADME, Microsome
T1 sequence (P10632 whole entry): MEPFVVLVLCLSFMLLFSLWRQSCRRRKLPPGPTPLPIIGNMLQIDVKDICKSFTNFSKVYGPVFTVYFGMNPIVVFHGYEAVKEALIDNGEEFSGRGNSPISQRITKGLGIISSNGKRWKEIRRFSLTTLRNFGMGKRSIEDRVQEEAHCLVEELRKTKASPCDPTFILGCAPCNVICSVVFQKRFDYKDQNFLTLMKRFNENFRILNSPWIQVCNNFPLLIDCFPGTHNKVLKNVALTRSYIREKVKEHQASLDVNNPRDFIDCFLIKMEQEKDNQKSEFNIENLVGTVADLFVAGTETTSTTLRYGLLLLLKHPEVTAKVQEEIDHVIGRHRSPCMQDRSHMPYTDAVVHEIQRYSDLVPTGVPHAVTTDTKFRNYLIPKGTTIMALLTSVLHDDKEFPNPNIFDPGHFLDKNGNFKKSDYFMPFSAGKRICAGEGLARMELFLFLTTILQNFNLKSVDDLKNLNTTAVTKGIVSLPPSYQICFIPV
In short: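 Human liver microsomes with taxol as substrate and montelukast as positive control. IC50 determined.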

[10] = Bioavailability in rat at 1 mg/kg, iv and 2 mg/kg, po; assay type: ADME, organism-based; conditions: in vivo
In short: as §1

[11] = Half life in rat at 1 mg/kg, iv and 2 mg/kg, po; assay type: ADME, organism-based; conditions: in vivo
In short: as §1

[12] = Cmax in rat at 1 mg/kg, iv and 2 mg/kg, po; assay type: ADME, organism-based; conditions: in vivo
In short: as §1

[13] = Volume of distribution at steady state in rat at 1 mg/kg, iv and 2 mg/kg, po; assay type: ADME, organism-based; conditions: in vivo, read-out: Vdss
In short: as §1

[14] = Clearance in rat at 1 mg/kg, iv and 2 mg/kg, po; assay type: ADME, organism-based; conditions: in vivo
In short: as §1

Hydroxycarboxylic acid receptor 2 (Homo sapiens), sequence (Q8TDS4 whole entry): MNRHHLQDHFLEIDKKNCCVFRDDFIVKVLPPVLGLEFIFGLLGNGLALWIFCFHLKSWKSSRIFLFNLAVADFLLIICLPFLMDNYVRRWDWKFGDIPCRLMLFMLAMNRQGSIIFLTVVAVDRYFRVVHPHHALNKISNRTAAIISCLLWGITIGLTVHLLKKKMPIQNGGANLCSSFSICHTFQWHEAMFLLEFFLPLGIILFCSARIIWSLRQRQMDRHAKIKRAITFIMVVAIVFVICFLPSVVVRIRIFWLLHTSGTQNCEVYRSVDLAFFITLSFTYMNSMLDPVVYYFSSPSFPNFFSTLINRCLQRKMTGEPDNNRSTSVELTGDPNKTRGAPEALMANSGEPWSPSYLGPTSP

## CC(Cc1ccn(-c2ccc(O)cn2)n1)C(=O)NC1=C(C(=O)O)CCCC1 (stereo unspecified)
[1]
  serum shift: 900

## O=C(O)c1cccnc1 [NIACIN]
[2]
  IC50: 0.08 µM

## CCCC1CCC(C(=O)O)=C(NC(=O)C(C)Cc2ccn(-c3ccc(O)cn3)n2)C1 (stereo unspecified)
[1]
  serum shift: 110

## CC(Cc1ccn(-c2ccc(O)cn2)n1)C(=O)NC1=C(C(=O)O)CCC(c2cccc(F)c2)C1 (stereo unspecified)
[1]
  serum shift: 40

## O=C(CCc1cnn(-c2ccc(O)cc2)c1)Nc1ccccc1C(=O)O
[1]
  serum shift: 70
[3]
  Cmax: 480 nM
[4]
  clearance: 17 mL/min/kg
[5]
  Vd: 3.56 L/kg
[6]
  bioavailability: 21%
[7]
  half-life: 3.5 h

## Cc1c(CC(C)C(=O)Nc2ccccc2C(=O)O)cnn1-c1ccc(O)cc1 (stereo unspecified)
[8]
  IC50: 22 µM
[1]
  serum shift: 60
[2]
  IC50: 0.06 µM
[9]
  IC50: 34 µM

## O=C(CCc1cnn(-c2ccccc2)c1)Nc1ccccc1C(=O)O
[8]
  IC50: 15 µM
[1]
  serum shift: 40

## O=C(CCc1ccn(-c2ccc(O)cn2)n1)NC1=C(C(=O)O)CCCC1
[1]
  serum shift: 1000

## O=C(CCc1ccn(-c2ccc(O)cn2)n1)Nc1ccccc1C(=O)O
[1]
  serum shift: 170

## CC(Cc1ccn(-c2ccc(O)cn2)n1)C(=O)NC1=C(C(=O)O)CCC(c2cccc(F)c2F)C1 (stereo unspecified)
[1]
  serum shift: 30
[10]
  bioavailability: 4.5%
[11]
  half-life: 0.74 h
[12]
  Cmax: 30 nM
[13]
  Vd: 0.36 L/kg
[14]
  clearance: 28 mL/min/kg

## O=C(CCc1ccc(-c2ccc(O)cc2Cl)cc1)Nc1ccccc1C(=O)O
[1]
  serum shift: > 5000
[3]
  Cmax: 930 nM
[6]
  bioavailability: 4.6%

## Cc1c(CC(C)C(=O)NC2=C(C(=O)O)CCCC2)cnn1-c1ccc(O)cc1 (stereo unspecified)
[8]
  IC50: > 100 µM
[1]
  serum shift: 50
[3]
  Cmax: 4780 nM
[4]
  clearance: 3.5 mL/min/kg
[5]
  Vd: 0.68 L/kg
[6]
  bioavailability: 52%
[7]
  half-life: 4.8 h
[2]
  IC50: 0.07 µM
[9]
  IC50: > 100 µM

## CC(Cc1ccn(-c2ccc(O)cn2)n1)C(=O)Nc1ccccc1C(=O)O (stereo unspecified)
[1]
  serum shift: 200

## O=C(CCc1ccn(-c2ccccc2)n1)Nc1ccccc1C(=O)O
[8]
  IC50: 2.5 µM
[9]
  IC50: 2.7 µM

## CC(Cc1ccn(-c2ccc(O)cn2)n1)C(=O)NC1=C(C(=O)O)CC(c2cc(F)cc(F)c2)CC1 (stereo unspecified)
[8]
  IC50: 23 µM
[1]
  serum shift: 100
[10]
  bioavailability: 39%
[11]
  half-life: 5.5 h
[12]
  Cmax: 1580 nM
[13]
  Vd: 0.53 L/kg
[14]
  clearance: 8.6 mL/min/kg
[9]
  IC50: 7.7 µM

## CC(Cc1ccn(-c2ccc(O)cn2)n1)C(=O)NC1=C(C(=O)O)CCC(c2cc(F)c(F)c(F)c2)C1 (stereo unspecified)
[1]
  serum shift: 30

## O=C(CCc1cnn(-c2ccc(O)cn2)c1)NC1=C(C(=O)O)CCCC1
[8]
  IC50: > 50 µM
[1]
  serum shift: 240
[3]
  Cmax: 11500 nM
[4]
  clearance: 1.2 mL/min/kg
[5]
  Vd: 0.4 L/kg
[6]
  bioavailability: 46%
[7]
  half-life: 3.3 h

## CC(Cc1ccn(-c2ccc(O)cn2)n1)C(=O)NC1=C(C(=O)O)CC[C@@H](C)C1 (stereo partly specified)
[1]
  serum shift: 290

Source: ChEMBL document CHEMBL1155496, “Discovery of pyrazolyl propionyl cyclohexenamide derivatives as full agonists for the high affinity niacin receptor GPR109A” (Bioorg Med Chem Lett, 2010)
